E coli WT exp: growth inhibitors of E. coli BW25113 wild type | OD600 absorbance | AID 710 | 0.15% of 98,000 active | growth inhibition, % at 100 µM;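 active = growth inhibition above about 50% at one test dose, limit read from the data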;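 also: growth measured after 20 h incubation at 37 °C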
Ecoli tolC: E. coli tolC mutant growth inhibition; E. coli BW25113 tolC mutant growth, OD615; growth inhibition, % at 10 µM (by protocol); 2.2% of 65,000 active; AID 573;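 active = growth inhibition at or above a cutoff equal to the mean over every tested compound plus 3 SD, cut at about 60% in these data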;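 also: growth measured after 20 h incubation at 37 °C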
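Test system: tolC-deleted E. coli BW25113; medium: LB with kanamycin 50 µg/mL; compound: single-point testing at 10 µM; incubation: 20 h compound exposure of bacteria at 37 °C; signal: OD at 615 nm; evaluation: growth inhibition in percent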
PostGolgi yeast: growth inhibition of a yeast mutant, post-Golgi transport screen; post-Golgi transport phenotypic cell assay; inhibition, % at 10 µM; 0.9% of 98,000 active; AID 739;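 also: yeast cells grown in 1536-well plates; yeast grown about 18 h at 30C before absorbance read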
Cav32 inh: blocks human Cav3.2 T-type calcium channel. O95180. Cav3.2-expressing cells, Fluo-4 calcium fluorescence FDSS; stronger effect = lower value. B-score at 10 µM. 4% of 100,000 active. AID 449739;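 active = single-dose well whose peak fluorescence ratio is a statistical outlier from its plate by either plate-standardised score or position-corrected B-score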
PostGolgi ctrl: inhibits growth of the yeast control strain | efflux-deficient yeast background strain, growth absorbance A615, 16 h | inhibition, % at 10 µM | 5% of 98,000 active
Pyk2 oligo antag: Pyk2 (human) oligomerization antagonism | Q293 cells, Pyk2 FERM NanoBiT luminescence; stronger effect = lower value | z-score (the deposit names both 25 µM and 10 µM) | 0.83% of 99,000 active;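 active = Z-score of -3 or lower, scaled per plate to the spread of control and sample wells; inactive = z-score above -3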;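 also: negative z-score means lost luminescence so less FERM oligomerization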
Hits are given with their value; . = inactive; / = not tested or not shown. An excerpt weighted towards active compounds, which were near 8.7% of everything screened. Rule as the data show it, unless noted: active = inhibition above about 30%; inactive = the rest.

SMILES	E coli WT exp	Ecoli tolC	PostGolgi yeast	Cav32 inh	PostGolgi ctrl	Pyk2 oligo antag
Cn1c(/C=N/NC(=O)c2ccccc2Br)nc2ccccc21	.	/	.	-4.3	.	.
O=C(Cc1cccs1)Nc1nc2c(s1)CCCC2	.	.	35	.	.	.
O=C(OCC(=O)N1CCC(Cc2ccccc2)CC1)c1ccc[nH]c1=O	.	.	.	.	.	.
CN(C)c1ccc(-c2ccccc2)nn1	.	.	.	.	.	.
NC(=O)C1CCN(Cc2nc(-c3ccccc3)no2)CC1	.	.	.	.	.	.
COCCCNc1nc(SCc2ccccc2)nc2sc3c(c12)CCC3	.	/	.	.	.	.
COc1c2c(nc3occc13)C(CCC(C)(C)O)(OC)C(O)CC2 (stereo not drawn)	.	.	.	.	30.0	.
N#CCCn1cc(/C=C(\C#N)c2nc3ccccc3s2)c(-c2ccc(F)cc2)n1	.	/	.	.	.	.
CCC(=O)N1CCN(c2ccccc2NC(=O)c2ccc(OC)c(Cl)c2)CC1	.	/	.	.	.	.
COc1ccc(C2CC(c3cccs3)=NN2c2nc(-c3ccccc3)cs2)cc1OC (stereo not drawn)	.	/	.	.	.	.
CC1(C)Cc2c(C#N)c(NCCCO)nc(-c3ccccc3)c2CO1	.	.	.	.	85	/
COc1cccc(C2/C(=C(/O)c3ccc(C)cc3)C(=O)C(=O)N2Cc2ccco2)c1 (stereo not drawn)	/	77	/	/	/	/
CCCCN(C)c1nc(-c2ccco2)c2c(c1C#N)CC(C)(C)OC2	.	.	.	-3.8	.	/
Cn1cccc1/C=C1\CCC/C(=C\c2cccn2C)C1=O	.	/	.	-13	41	.
O=C(NC(=S)N(Cc1ccccc1)Cc1ccccc1)c1ccccc1F	.	/	.	-6.2	.	.
O=C1c2ccccc2C(=O)c2c(NCc3cccnc3)cccc21	.	/	.	.	34	.
CC(C)Oc1ccc(CNC2CCOC(C)(C)C2)cc1 (stereo not drawn)	.	.	.	.	42	.
CCn1c(=O)cc(SCC(=O)NCCN2CCN(Cc3ccccc3)CC2)c2ccccc21	.	.	.	.	34.2	.
O=C(CCC(=O)OCC(=O)c1ccc(Br)cc1)Nc1ccc(Br)c2cccnc12	.	/	.	.	38	.
Cn1nc(-c2ccc(N3CCOCC3)c(NS(=O)(=O)c3ccc(Cl)cc3)c2)c2ccccc2c1=O	.	/	.	.	30.4	.
COCCCNC(CC(=O)Nc1ccccc1C(=O)OC)C(=O)O (stereo not drawn)	/	.	/	/	/	/
CCOC(=O)N1CCN(C(=O)C(NC(=O)c2ccc(CC)cc2)C(C)C)CC1 (stereo not drawn)	.	.	.	.	.	.
O=C(Nc1ccc(CN2CCOCC2)cc1)c1ccc(-c2ccc(Br)cc2)o1	.	100	.	.	60	.
O=C(c1ccccc1Oc1ccccc1)N1CCN(c2ccccc2F)CC1	.	/	.	-5.4	33	.
COC(=O)c1sc(S(=O)(=O)N2CCN(c3ccccc3)CC2)c(C(=O)OC)c1C	.	.	.	.	.	.
SMILES	E coli WT exp	Ecoli tolC	PostGolgi yeast	Cav32 inh	PostGolgi ctrl	Pyk2 oligo antag
O=C(Nc1cccc(NC(=O)c2ccc(-c3ccc(Br)cc3)o2)c1)c1ccccc1	.	/	.	-6.1	.	.
O=C(Oc1ccc(-c2cn3c(n2)SCC3)cc1)c1ccccc1	.	.	.	.	.	.
CC(C)(C)NC(=O)NC(=O)CN1CCN(c2ncc(C(F)(F)F)cc2Cl)CC1	.	/	.	.	32	.
O=C(CCSc1nnc(-c2ccncc2)o1)Nc1ccc(F)cc1	.	.	93	.	89	.
CC(=O)NCCn1c(SCc2ccc(C)cc2)nc2ccccc2c1=O	.	/	.	.	33.7	.
CCOc1nc(Nc2ccc(OC)cc2)nc(OCC)n1	.	/	.	.	.	.
CC(=O)NC1CC(C)(C)N(OC(C)=O)C(C)(C)C1	.	.	.	/	.	.
C=CCn1c(SCc2cccc(C#N)c2)nnc1-c1ccccc1O	.	.	.	.	.	/
Cc1ccc(C(=O)Nc2ccc(S(=O)(=O)N3CCc4ccccc4C3)cc2)o1	.	.	.	.	48	.
CC(C)[C@@H](C(=O)OCC(=O)Nc1ccc2c(c1)OCO2)N1C(=O)c2ccccc2C1=O	.	/	.	.	.	.
Cc1cc(/C=C2\SC(=S)NC2=O)c(C)n1C1CC1	.	/	.	/	56.0	.
COC(=O)C1=C(C(=O)OC)C2(OC1c1ccccc1C)C(=O)c1ccccc1C2=O (stereo not drawn)	/	/	/	.	/	.
CCc1ccc(Nc2nc(N)nc(CSc3nnnn3-c3ccccc3)n2)cc1	.	.	.	/	37	.
O=C(Nc1ccc(Cl)cc1)N(C1=NCCC1)c1ccc(OC(F)F)cc1	.	/	.	.	.	.
Cc1ccc(-c2noc(CSc3nnc(Cc4cccs4)n3-c3ccccc3)n2)cc1	.	/	.	-7.56	.	/
O=C(NC(=S)NCc1ccccc1)c1ccccc1F	.	/	.	.	.	.
Cc1ccc(S(=O)(=O)N/N=C\c2cn(-c3ccccc3)nc2-c2ccccc2)cc1	.	/	.	.	.	.
CC(NC(=O)Cc1cccs1)c1ccncc1 (stereo not drawn)	.	.	.	.	.	.
O=C(NCCSc1c[nH]c2ccccc12)C1CC1	.	/	.	.	.	/
CCOC(=O)C1CCCN(C(=O)c2cc(Nc3ccc(OC)cc3)nc3ccccc23)C1 (stereo not drawn)	.	/	.	-5.49	.	.
O=C(Nc1nnc(-c2ccc3c(c2)OCCO3)o1)c1ccc(Cc2ccccc2)cc1	.	100	.	/	.	/
Cc1ccc(S(=O)(=O)N2CCN(C(=O)CCC(=O)OCC(=O)Nc3cccc(C#N)c3)CC2)cc1	.	.	.	.	32	.
O=c1[nH]cnc2cc(Cl)ccc12	.	.	.	.	.	.
N#Cc1c(-c2ccccc2)c(-c2ccccc2)n(Cc2ccco2)c1NC(=O)c1cccs1	.	/	.	-8.9	.	.
COc1ccc2c(c1)-c1c(sn(-c3ccc(OC)c(OC)c3)c1=S)C(C)(C)N2	.	/	.	.	37.6	.
COc1ccccc1N1CCN(C(c2ccccc2Cl)c2nnnn2C(C)(C)C)CC1 (stereo not drawn)	.	63.5	.	-6.76	37.6	.
O=S(=O)(NCc1csc(-c2ccccc2)n1)c1ccc(Cl)s1	.	.	.	/	33	/
O=C(NCc1ccco1)c1ccc(Cn2c(=O)c3sccc3n(Cc3cccc(F)c3)c2=O)cc1	.	/	.	.	38	/
CCSc1ncc(Cl)c(C(=O)N(Cc2ccc(N(C)C)cc2)C2CCS(=O)(=O)C2)n1 (stereo not drawn)	.	.	.	3.48	.	.

Screening results (PubChem)
